# Measured values taken from PMC11904481 (ESMO Open, 2025).
# Test system: patients with locally advanced unresectable or metastatic, relapsed and/or refractory nonhematological malignancies
# Test: Phase I safety: adverse events
# Format: in vivo, human
# Outline: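 Adverse events were graded by NCI CTCAE v4.03 across three i.v. schedules of the test compound (0.45-11.3 mg/kg; weekly per 28-day cycle, or days 1, 4, 8 ±11, 15 per 21-day cycle). Special-interest events covered retinal dysfunction symptoms and documented retinal disorders. Clustered signs were grouped as 'infusion reaction'. QTc was calculated with the Fridericia correction.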
# [1] = schedules 1/2 cohort 1, 0.45 mg/kg
# [2] = schedules 1/2 cohort 2, 0.9 mg/kg
# [3] = schedules 1/2 cohort 3, 1.8 mg/kg
# [4] = schedules 1/2 cohort 4, 3.6 mg/kg
# [5] = schedules 1/2 cohort 5, 5.4 mg/kg
# [6] = schedules 1/2 cohort 6, 4.8 mg/kg
# [7] = schedules 1/2 cohort 7, 5.4 mg/kg
# [8] = schedules 1/2 cohort 8, 7.2 mg/kg
# [9] = schedules 1/2 cohort 9, 9.6 mg/kg
compound,measurement,setting,value
O=C1Nc2cc3[nH]nc(-c4ccncc4)c3cc2CN1Cc1ccccc1 [KO-947],Total number of AESI,[1],0 n
same,Total number of treatment-related TEAEs,[1],2 n
same,Treatment-related TEAE: Blurred vision,[1],0 n (%)
same,Treatment-related TEAE: Dermatitis acneiform,[1],0 n (%)
same,Treatment-related TEAE: Fatigue,[1],1 (100) n (%)
same,Treatment-related TEAE: Headache,[1],0 n (%)
same,Treatment-related TEAE: Nausea,[1],0 n (%)
same,Treatment-related TEAE: QTc prolongation,[1],0 n (%)
same,Treatment-related TEAE: Subretinal fluid,[1],0 n (%)
same,Treatment-related TEAE: Vomiting,[1],0 n (%)
same,AESI: Blurred vision,[2],0 n (%)
same,AESI: Eye disorders,[2],0 n (%)
same,AESI: Macular edema,[2],0 n (%)
same,AESI: Retinal edema,[2],0 n (%)
same,AESI: Subretinal fluid,[2],0 n (%)
same,AESI: Vitreous floaters,[2],0 n (%)
same,Patients with ≥1 AESI,[2],0 n (%)
same,Patients with ≥1 treatment-related TEAE,[2],0 n (%)
same,Total number of AESI,[2],0 n
same,Total number of treatment-related TEAEs,[2],0 n
same,Treatment-related TEAE: Blurred vision,[2],0 n (%)
same,Treatment-related TEAE: Dermatitis acneiform,[2],0 n (%)
same,Treatment-related TEAE: Fatigue,[2],0 n (%)
same,Treatment-related TEAE: Headache,[2],0 n (%)
same,Treatment-related TEAE: Nausea,[2],0 n (%)
same,Treatment-related TEAE: QTc prolongation,[2],0 n (%)
same,Treatment-related TEAE: Subretinal fluid,[2],0 n (%)
same,Treatment-related TEAE: Vomiting,[2],0 n (%)
same,AESI: Blurred vision,[3],0 n (%)
same,AESI: Eye disorders,[3],0 n (%)
same,AESI: Macular edema,[3],0 n (%)
same,AESI: Retinal edema,[3],0 n (%)
same,AESI: Subretinal fluid,[3],0 n (%)
same,AESI: Vitreous floaters,[3],0 n (%)
same,Patients with ≥1 AESI,[3],0 n (%)
same,Patients with ≥1 treatment-related TEAE,[3],1 (100) n (%)
same,Total number of AESI,[3],0 n
same,Total number of treatment-related TEAEs,[3],1 n
same,Treatment-related TEAE: Blurred vision,[3],0 n (%)
same,Treatment-related TEAE: Dermatitis acneiform,[3],0 n (%)
same,Treatment-related TEAE: Fatigue,[3],0 n (%)
same,Treatment-related TEAE: Headache,[3],0 n (%)
same,Treatment-related TEAE: Nausea,[3],0 n (%)
same,Treatment-related TEAE: QTc prolongation,[3],0 n (%)
same,Treatment-related TEAE: Subretinal fluid,[3],0 n (%)
same,Treatment-related TEAE: Vomiting,[3],0 n (%)
same,AESI: Blurred vision,[4],0 n (%)
same,AESI: Eye disorders,[4],0 n (%)
same,AESI: Macular edema,[4],0 n (%)
same,AESI: Retinal edema,[4],0 n (%)
same,AESI: Subretinal fluid,[4],0 n (%)
same,AESI: Vitreous floaters,[4],0 n (%)
same,Patients with ≥1 AESI,[4],0 n (%)
same,Patients with ≥1 treatment-related TEAE,[4],2 (67) n (%)
same,Total number of AESI,[4],0 n
same,Total number of treatment-related TEAEs,[4],7 n
same,Treatment-related TEAE: Blurred vision,[4],0 n (%)
same,Treatment-related TEAE: Dermatitis acneiform,[4],0 n (%)
same,Treatment-related TEAE: Fatigue,[4],0 n (%)
same,Treatment-related TEAE: Headache,[4],1 (33) n (%)
same,Treatment-related TEAE: Nausea,[4],1 (33) n (%)
same,Treatment-related TEAE: QTc prolongation,[4],0 n (%)
same,Treatment-related TEAE: Subretinal fluid,[4],0 n (%)
same,Treatment-related TEAE: Vomiting,[4],1 (33) n (%)
same,AESI: Blurred vision,[5],0 n (%)
same,AESI: Eye disorders,[5],0 n (%)
same,AESI: Macular edema,[5],0 n (%)
same,AESI: Retinal edema,[5],0 n (%)
same,AESI: Subretinal fluid,[5],0 n (%)
same,AESI: Vitreous floaters,[5],0 n (%)
same,Patients with ≥1 AESI,[5],0 n (%)
same,Patients with ≥1 treatment-related TEAE,[5],7 (100) n (%)
same,Total number of AESI,[5],0 n
same,Total number of treatment-related TEAEs,[5],60 n
same,Treatment-related TEAE: Blurred vision,[5],4 (57) n (%)
same,Treatment-related TEAE: Dermatitis acneiform,[5],0 n (%)
same,Treatment-related TEAE: Fatigue,[5],1 (14) n (%)
same,Treatment-related TEAE: Headache,[5],1 (14) n (%)
same,Treatment-related TEAE: Nausea,[5],1 (14) n (%)
same,Treatment-related TEAE: QTc prolongation,[5],1 (14) n (%)
same,Treatment-related TEAE: Subretinal fluid,[5],3 (43) n (%)
same,Treatment-related TEAE: Vomiting,[5],0 n (%)
same,AESI: Blurred vision,[6],0 n (%)
same,AESI: Eye disorders,[6],1 (25) n (%)
same,AESI: Macular edema,[6],0 n (%)
same,AESI: Retinal edema,[6],0 n (%)
same,AESI: Subretinal fluid,[6],1 (25) n (%)
same,AESI: Vitreous floaters,[6],0 n (%)
same,Patients with ≥1 AESI,[6],1 (25) n (%)
same,Patients with ≥1 treatment-related TEAE,[6],3 (75) n (%)
same,Total number of AESI,[6],3 n
same,Total number of treatment-related TEAEs,[6],25 n
same,Treatment-related TEAE: Blurred vision,[6],1 (25) n (%)
same,Treatment-related TEAE: Dermatitis acneiform,[6],1 (25) n (%)
same,Treatment-related TEAE: Fatigue,[6],0 n (%)
same,Treatment-related TEAE: Headache,[6],1 (25) n (%)
same,Treatment-related TEAE: Nausea,[6],1 (25) n (%)
same,Treatment-related TEAE: QTc prolongation,[6],0 n (%)
same,Treatment-related TEAE: Subretinal fluid,[6],1 (25) n (%)
same,Treatment-related TEAE: Vomiting,[6],0 n (%)
same,AESI: Blurred vision,[7],2 (67) n (%)
same,AESI: Eye disorders,[7],3 (10) n (%)
same,AESI: Macular edema,[7],0 n (%)
same,AESI: Retinal edema,[7],0 n (%)
same,AESI: Subretinal fluid,[7],2 (67) n (%)
same,AESI: Vitreous floaters,[7],1 (33) n (%)
same,Patients with ≥1 AESI,[7],3 (10) n (%)
same,Patients with ≥1 treatment-related TEAE,[7],3 (100) n (%)
same,Total number of AESI,[7],5 n
same,Total number of treatment-related TEAEs,[7],18 n
same,Treatment-related TEAE: Blurred vision,[7],2 (67) n (%)
same,Treatment-related TEAE: Dermatitis acneiform,[7],1 (33) n (%)
same,Treatment-related TEAE: Fatigue,[7],1 (33) n (%)
same,Treatment-related TEAE: Headache,[7],1 (33) n (%)
same,Treatment-related TEAE: Nausea,[7],2 (67) n (%)
same,Treatment-related TEAE: QTc prolongation,[7],0 n (%)
same,Treatment-related TEAE: Subretinal fluid,[7],2 (67) n (%)
same,Treatment-related TEAE: Vomiting,[7],1 (33) n (%)
same,AESI: Blurred vision,[8],2 (40) n (%)
same,AESI: Eye disorders,[8],5 (10) n (%)
same,AESI: Macular edema,[8],0 n (%)
same,AESI: Retinal edema,[8],1 (20) n (%)
same,AESI: Subretinal fluid,[8],2 (40) n (%)
same,AESI: Vitreous floaters,[8],0 n (%)
same,Patients with ≥1 treatment-related TEAE,[8],5 (100) n (%)
same,Total number of AESI,[8],5 n
same,Total number of treatment-related TEAEs,[8],14 n
same,Treatment-related TEAE: Blurred vision,[8],2 (40) n (%)
same,Treatment-related TEAE: Dermatitis acneiform,[8],2 (40) n (%)
same,Treatment-related TEAE: Fatigue,[8],0 n (%)
same,Treatment-related TEAE: Headache,[8],0 n (%)
same,Treatment-related TEAE: Nausea,[8],0 n (%)
same,Treatment-related TEAE: QTc prolongation,[8],0 n (%)
same,Treatment-related TEAE: Subretinal fluid,[8],2 (40) n (%)
same,Treatment-related TEAE: Vomiting,[8],1 (20) n (%)
same,AESI: Blurred vision,[9],8 (89) n (%)
same,AESI: Eye disorders,[9],8 (89) n (%)
same,AESI: Macular edema,[9],1 (11) n (%)
same,AESI: Retinal edema,[9],1 (11) n (%)
same,AESI: Subretinal fluid,[9],3 (33) n (%)
same,AESI: Vitreous floaters,[9],1 (11) n (%)
same,Patients with ≥1 AESI,[9],8 (89) n (%)
same,Patients with ≥1 treatment-related TEAE,[9],8 (89) n (%)
same,Total number of AESI,[9],16 n
same,Total number of treatment-related TEAEs,[9],39 n
same,Treatment-related TEAE: Blurred vision,[9],8 (89) n (%)
same,Treatment-related TEAE: Dermatitis acneiform,[9],1 (11) n (%)
same,Treatment-related TEAE: Fatigue,[9],1 (11) n (%)
same,Treatment-related TEAE: Headache,[9],0 n (%)
same,Treatment-related TEAE: Nausea,[9],1 (11) n (%)
same,Treatment-related TEAE: QTc prolongation,[9],4 (44) n (%)
same,Treatment-related TEAE: Subretinal fluid,[9],3 (33) n (%)
same,Treatment-related TEAE: Vomiting,[9],2 (22) n (%)
same,AESI: Blurred vision,schedules 1/2 total N = 34,12 (35) n (%)
same,AESI: Eye disorders,schedules 1/2 total N = 34,17 (50) n (%)
same,AESI: Macular edema,schedules 1/2 total N = 34,1 (3) n (%)
same,AESI: Retinal edema,schedules 1/2 total N = 34,2 (6) n (%)
same,AESI: Subretinal fluid,schedules 1/2 total N = 34,8 (24) n (%)
same,AESI: Vitreous floaters,schedules 1/2 total N = 34,2 (6) n (%)
same,Patients with ≥1 AESI,schedules 1/2 total N = 34,17 (50) n (%)
same,Patients with ≥1 treatment-related TEAE,schedules 1/2 total N = 34,30 (88) n (%)
same,Total number of AESI,schedules 1/2 total N = 34,29 n
same,Total number of treatment-related TEAEs,schedules 1/2 total N = 34,166 n
same,Treatment-related TEAE: Blurred vision,schedules 1/2 total N = 34,17 (50) n (%)
same,Treatment-related TEAE: Dermatitis acneiform,schedules 1/2 total N = 34,5 (15) n (%)
same,Treatment-related TEAE: Fatigue,schedules 1/2 total N = 34,4 (12) n (%)
same,Treatment-related TEAE: Headache,schedules 1/2 total N = 34,4 (12) n (%)
same,Treatment-related TEAE: Nausea,schedules 1/2 total N = 34,6 (18) n (%)
same,Treatment-related TEAE: QTc prolongation,schedules 1/2 total N = 34,5 (15) n (%)
same,Treatment-related TEAE: Subretinal fluid,schedules 1/2 total N = 34,11 (32) n (%)
same,Treatment-related TEAE: Vomiting,schedules 1/2 total N = 34,5 (15) n (%)
same,grade ≥3 TEAE: QTc prolongation on ECG,schedules 1 and 2,9%
same,grade ≥3 TEAE: hypokalemia,schedules 1 and 2,6%
same,grade ≥3 TEAE: increased blood alkaline phosphatase,schedules 1 and 2,6%
same,grade ≥3 TEAE: increased gamma-glutamyl transferase,schedules 1 and 2,15%
same,grade ≥3 TEAE: lymphopenia,schedules 1 and 2,6%
same,grade ≥3 TEAE: rash,schedules 1 and 2,6%
same,patients discontinued owing to AEs,schedules 1 and 2,3%
same,patients with at least one AESI,schedules 1 and 2,50%
same,patients with grade ≥3 TEAEs,schedules 1 and 2,50%
same,treatment-related QTc prolongation,schedules 1 and 2,15%
same,treatment-related blurred vision,schedules 1 and 2,50%
same,treatment-related dermatitis acneiform,schedules 1 and 2,15%
same,treatment-related fatigue,schedules 1 and 2,12%
same,treatment-related headache,schedules 1 and 2,12%
same,treatment-related nausea,schedules 1 and 2,18%
same,treatment-related subretinal fluid,schedules 1 and 2,32%
same,treatment-related vomiting,schedules 1 and 2,15%
